In ChEMBL document CHEMBL1154775, “Discovery of dermorphin-based affinity labels with subnanomolar affinity for mu opioid receptors” (J Med Chem, 2009):
The source made the active and inactive calls. No cut-off for these calls is given here. Numbered stars: 1 amine (or outer) side, 2 acyl side, 3 side chain; on linkers, the order of the positions; unused ones are H or OH. Square brackets hold non-standard residues; d marks the D form. Peptide text beside a SMILES is read from it. X6 = O=C(CBr)N(CCCC[C@@H](N[*:1])C(=O)[*:2])C(=O)CBr; X1 = O=C(CBr)N(CCC[C@@H](N[*:1])C(=O)[*:2])C(=O)CBr; X7 = CC(=O)N(CCCC[C@@H](N[*:1])C(=O)[*:2])C(C)=O; X8 = CC(=O)N(CCC[C@@H](N[*:1])C(=O)[*:2])C(C)=O; X5 = O=C([C@@H](CCCCN(N=C=S)N=C=S)N[*:1])[*:2]; X4 = O=C([C@@H](CCCN(N=C=S)N=C=S)N[*:1])[*:2]

Legend:
Mu-type opioid receptor [1] = target: Mu-type opioid receptor (Cavia porcellus, UniProt P97266); assay: Displacement of beta-[3H]FNA from mu opioid receptor in guinea pig brain membrane; type: cell membranes
[2] = target: Mu-type opioid receptor (Rattus norvegicus) (UniProt P33535); assay: Inhibition of [3H]naloxone binding to mu opioid receptor in rat brain membrane; type: cell membranes
Mu-type opioid receptor [3] = target: T1, Mu-type opioid receptor (Homo sapiens, UniProt P35372); assay: Inhibition of [3H]DAMGO binding to mu opioid receptor expressed in CHO cells after 90 mins by WRIB assay; type: cell-based
Outline: (§1)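 Wash-resistant inhibition of binding in MOR-expressing CHO cell membranes. Membranes were incubated with peptide, either near its IC50 or at higher concentrations, then washed extensively to remove noncovalently bound ligand. Remaining [3H]DAMGO binding was then measured and expressed as % inhibition against untreated control. Acetylated reversible analogues were run alongside to verify that the wash was complete.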

Mu-type opioid receptor [4] = target: T1, Mu-type opioid receptor; assay: Displacement of [3H]DAMGO from mu opioid receptor expressed in CHO cells after 90 mins by scintillation counting; type: cell-based
Outline: (§2)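 Competitive radioligand binding on CHO cells stably expressing MOR or DOR. Radioligand was [3H]DAMGO for MOR and [3H]DPDPE for DOR. IC50 values were measured under standard conditions.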

Mu-type opioid receptor [5] = target: T1, Mu-type opioid receptor; details: CHO; 0.11 nM
Mu-type opioid receptor [6] = target: T1, Mu-type opioid receptor; assay: Displacement of [3H]DAMGO from mu opioid receptor expressed in CHO cells after 90 mins by scintillation counting relative to dermorphin; type: cell-based
[7] = target: Delta-type opioid receptor (Homo sapiens, UniProt P41143); assay: Displacement of [3H]DPDPE from delta opioid receptor expressed in CHO cells after 90 mins by scintillation counting; type: cell-based; outline: as §2
[8] = target: Mu-type opioid receptor (Cavia porcellus) (UniProt P97266); assay: Ratio of compound IC50 to beta-FNA IC50 for mu opioid receptor in guinea pig brain membrane; type: cell membranes
Mu-type opioid receptor [9] = target: T1, Mu-type opioid receptor; assay: Ratio of dermorphin IC50 to compound IC50 for mu opioid receptor expressed in CHO cells; type: cell-based
[10] = Selectivity ratio of IC50 for delta opioid receptor to IC50 for mu opioid receptor
Outline: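 MOR selectivity was calculated as the ratio of DOR IC50 to MOR IC50. Both IC50s came from CHO-cell binding, with [3H]DPDPE as the DOR radioligand and [3H]DAMGO as the MOR radioligand. Ratios depend on the radioligand concentration used.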

Mu-type opioid receptor [11] = target: T1, Mu-type opioid receptor; details: CHO; 0.43 nM
[12] = Ratio of dermorphin selectivity for mu opioid receptor over delta opioid receptor to compound selectivity for mu opioid receptor over delta opioid receptor
Mu-type opioid receptor [13] = target: T1, Mu-type opioid receptor; assay: Inhibition of [3H]DAMGO binding to mu opioid receptor expressed in CHO cells at 0.4 nM after 90 mins by WRIB assay; type: cell-based; outline: as §1
Mu-type opioid receptor [14] = target: T1, Mu-type opioid receptor; assay: Inhibition of [3H]DAMGO binding to mu opioid receptor expressed in CHO cells at 7 nM after 90 mins by WRIB assay; type: cell-based; outline: as §1
[15] = target: Mu-type opioid receptor (Rattus norvegicus) (UniProt P33535); assay: (§3) Inhibition of [3H]DAMGO binding to mu opioid receptor in rat brain membrane; type: cell membranes
Mu-type opioid receptor [16] = target: Mu-type opioid receptor (Rattus norvegicus, UniProt P33535); assay: as §3; type: cell membranes
Chain of Mu-type opioid receptor (Rattus norvegicus, UniProt P33535) (P33535 whole entry): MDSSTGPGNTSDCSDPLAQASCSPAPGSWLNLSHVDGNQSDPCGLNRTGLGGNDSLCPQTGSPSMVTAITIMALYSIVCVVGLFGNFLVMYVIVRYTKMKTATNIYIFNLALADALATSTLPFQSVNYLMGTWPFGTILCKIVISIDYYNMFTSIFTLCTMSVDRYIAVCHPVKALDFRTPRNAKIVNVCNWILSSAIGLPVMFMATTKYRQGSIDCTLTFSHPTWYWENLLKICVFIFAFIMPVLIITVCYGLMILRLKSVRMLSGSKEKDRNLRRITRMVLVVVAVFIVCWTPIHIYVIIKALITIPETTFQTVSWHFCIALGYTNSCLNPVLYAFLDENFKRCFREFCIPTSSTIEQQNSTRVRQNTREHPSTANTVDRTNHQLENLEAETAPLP

T1 sequence (P35372 whole entry): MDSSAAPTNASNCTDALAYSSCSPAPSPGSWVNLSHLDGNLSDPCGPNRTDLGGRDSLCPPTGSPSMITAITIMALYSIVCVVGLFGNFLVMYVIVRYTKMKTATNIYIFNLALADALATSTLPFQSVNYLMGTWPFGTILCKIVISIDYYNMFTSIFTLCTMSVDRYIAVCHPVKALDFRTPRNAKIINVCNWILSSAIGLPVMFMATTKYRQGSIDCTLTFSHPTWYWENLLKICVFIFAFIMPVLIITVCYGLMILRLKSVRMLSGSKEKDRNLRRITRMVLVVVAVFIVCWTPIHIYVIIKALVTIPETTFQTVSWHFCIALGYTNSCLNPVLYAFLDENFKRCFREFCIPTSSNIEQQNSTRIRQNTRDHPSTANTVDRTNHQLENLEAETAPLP
Chain of Delta-type opioid receptor (P41143 whole entry): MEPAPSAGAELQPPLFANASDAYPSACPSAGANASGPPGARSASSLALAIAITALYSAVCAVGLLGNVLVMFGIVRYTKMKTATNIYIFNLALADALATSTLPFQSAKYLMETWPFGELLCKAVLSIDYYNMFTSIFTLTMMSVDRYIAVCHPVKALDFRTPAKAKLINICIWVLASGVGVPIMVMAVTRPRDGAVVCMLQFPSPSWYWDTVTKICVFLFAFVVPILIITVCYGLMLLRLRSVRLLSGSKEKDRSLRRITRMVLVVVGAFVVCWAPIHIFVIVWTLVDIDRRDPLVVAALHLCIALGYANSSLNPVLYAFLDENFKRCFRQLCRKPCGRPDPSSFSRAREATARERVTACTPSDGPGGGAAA
Chain of Mu-type opioid receptor (Cavia porcellus) (P97266 whole entry): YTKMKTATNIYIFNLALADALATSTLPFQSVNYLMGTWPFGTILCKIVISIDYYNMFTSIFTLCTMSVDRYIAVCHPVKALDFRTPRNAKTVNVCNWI
Chain of Mu-type opioid receptor (Rattus norvegicus) (P33535 whole entry): as the sequence (P33535 whole entry) above
Chain of Mu-type opioid receptor (Cavia porcellus, UniProt P97266) (P97266 whole entry): as the sequence (P97266 whole entry) above

SMILES	IC50 (Mu-type opioid receptor [4]) [nM]	Activity (Mu-type opioid receptor [6])	IC50 [7] [nM]	Ratio IC50 [8]	Ratio IC50 [10]	also measured
COC(=O)/C=C/C(=O)N[C@@H]1CC[C@@]2(O)[C@H]3Cc4ccc(O)c5c4[C@@]2(CCN3CC2CC2)[C@H]1O5	–	–	–	–	–	IC50 (Mu-type opioid receptor [1]): 2.2 nM
C[C@@H](NC(=O)[C@@H](N)Cc1ccc(O)cc1)C(=O)NCC(=O)N(C)c1ccccc1	–	–	–	–	–	inhibition [2]: Dose-dependent effect
N[C@@H](Cc1ccc(O)cc1)C(=O)N[C@H](CCCN(C(=O)CBr)C(=O)CBr)C(=O)N[C@@H](Cc1ccccc1)C(=O)NCC(=O)N[C@@H](Cc1ccc(O)cc1)C(=O)N1CCC[C@H]1C(=O)N[C@@H](CO)C(=O)O (H-Y[X1]FGYPS-OH)	0.11	6.54	342	3	3110	inhibition (Mu-type opioid receptor [3]): Dose-dependent effect; inhibition (Mu-type opioid receptor [5]): inactive; Ratio IC50 (Mu-type opioid receptor [9]): 7
N[C@@H](Cc1ccc(O)cc1)C(=O)N[C@H](CCCN(N=C=S)N=C=S)C(=O)N[C@@H](Cc1ccccc1)C(=O)NCC(=O)N[C@@H](Cc1ccc(O)cc1)C(=O)N1CCC[C@H]1C(=O)N[C@@H](CO)C(=O)O (H-Y[X4]FGYPS-OH)	0.81	0.89	23.8	3	29	inhibition (Mu-type opioid receptor [11]): 40%; Ratio [12]: 9
N[C@@H](Cc1ccc(O)cc1)C(=O)N[C@H](CCCCN(N=C=S)N=C=S)C(=O)N[C@@H](Cc1ccccc1)C(=O)NCC(=O)N[C@@H](Cc1ccc(O)cc1)C(=O)N1CCC[C@H]1C(=O)N[C@@H](CO)C(=O)O (H-Y[X5]FGYPS-OH)	0.38	1.89	97.1	–	255	inhibition (Mu-type opioid receptor [3]): Dose-dependent effect; inhibition (Mu-type opioid receptor [13]): 31%; Ratio IC50 (Mu-type opioid receptor [9]): 2
N[C@@H](Cc1ccc(O)cc1)C(=O)N[C@H](CCCCN(C(=O)CBr)C(=O)CBr)C(=O)N[C@@H](Cc1ccccc1)C(=O)NCC(=O)N[C@@H](Cc1ccc(O)cc1)C(=O)N1CCC[C@H]1C(=O)N[C@@H](CO)C(=O)O (H-Y[X6]FGYPS-OH)	5.23	0.14	382	3	73	Ratio [12]: 4; inhibition (Mu-type opioid receptor [14]): 32%
CC(=O)N(CCCC[C@@H](NC(=O)[C@@H](N)Cc1ccc(O)cc1)C(=O)N[C@@H](Cc1ccccc1)C(=O)NCC(=O)N[C@@H](Cc1ccc(O)cc1)C(=O)N1CCC[C@H]1C(=O)N[C@@H](CO)C(=O)O)C(C)=O (H-Y[X7]FGYPS-OH)	29.8	0.02	436	–	15	–
CC(=O)N(CCC[C@@H](NC(=O)[C@@H](N)Cc1ccc(O)cc1)C(=O)N[C@@H](Cc1ccccc1)C(=O)NCC(=O)N[C@@H](Cc1ccc(O)cc1)C(=O)N1CCC[C@H]1C(=O)N[C@@H](CO)C(=O)O)C(C)=O (H-Y[X8]FGYPS-OH)	4.25	0.17	272	–	64	–
CC(C)C[C@@H](CSSc1ncccc1[N+](=O)[O-])NC(=O)[C@H](Cc1ccccc1)NC(=O)CNC(=O)C(C)NC(=O)[C@@H](N)Cc1ccc(O)cc1 (stereo in doubt)	–	–	–	–	–	inhibition [15]: Dose-dependent effect; IC50 (Mu-type opioid receptor [16]): 19 nM
